Screens from PubChem BioAssay.
MrgX1 antagonist = human MrgX1 receptor antagonism, primary screen | Q96LB2 | MRGX1-HEK293 calcium flux, Fluo-4, BAM8-22 antagonism; active compounds read low | B-score at 10 µM | 310,000 tested, 1.3% active | AID 588676;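 active = calcium-response B-score plate-corrected more than 3 library SD below zero, starting fluorescence within 5 deviations, no agonist response on first addition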;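 also: peak minus trough fluorescence over baseline after final BAM8-22 challenge near maximal dose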
Target sequence (Q96LB2 whole entry, looked up): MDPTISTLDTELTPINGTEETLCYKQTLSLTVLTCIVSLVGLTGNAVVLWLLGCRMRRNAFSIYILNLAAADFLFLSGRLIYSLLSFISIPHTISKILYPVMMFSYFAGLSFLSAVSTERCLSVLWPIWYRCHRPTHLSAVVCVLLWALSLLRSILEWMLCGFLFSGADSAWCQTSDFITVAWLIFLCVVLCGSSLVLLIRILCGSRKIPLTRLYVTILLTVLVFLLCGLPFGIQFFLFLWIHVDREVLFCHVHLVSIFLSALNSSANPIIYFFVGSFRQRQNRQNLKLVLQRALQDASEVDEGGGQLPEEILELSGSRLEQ
KCC2 mod = modulates chloride dependent transport by human KCC2; KCC2 cells, thallium flux FluoZin-2 fluorescence; B-score of Tl+ flux slope (higher = more flux/activation; lower = inhibition) at 10 µM; 190,000 tested, 2.2% active; AID 1456;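 active = thallium flux slope and its plate-corrected score both differing from the plate sample mean at a set confidence after two filtering rounds, in either direction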;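 also: slope of fluorescence scaled to starting intensity during 10 to 20 s after thallium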
RGS4 act = RGS4 potentiation or activation | AID 463111 | B-score at 10 µM | 310,000 tested, 0.92% active | HEK293 M3R/inducible RGS4, carbachol calcium flux Fluo4; active compounds read low;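 active = B-score of the integrated calcium signal more than 4 SD below the library mean, with starting fluorescence not abnormally high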;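 also: negative B-score means reduced calcium response which marks RGS4 activation or potentiation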
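Also added: carbachol at ECmax as muscarinic agonist stimulus; Assay system: HEK293 cells with stable M3R and inducible RGS4; Timing: overnight RGS4 induction, 30 min dye load 37 °C, 20 min compound RT; Measured by: Fluo4-AM (2 µM) calcium-flux fluorescence, kinetic read.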
MrgX1 agonist = activates human MrgX1 receptor signaling. MrgX1-HEK293 cells, Fluo-4 calcium fluorescence, agonist mode; active compounds read high. 310,000 tested, 0.44% active. AID 588627. Q96LB2. B-score at 10 µM;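 active = calcium response B-score plate-corrected fluorescence ratio at least 3 library SD, with starting fluorescence B-score inside 5 SD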
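Assay system: MrgX1-expressing HEK293 cells / Amount: fifteen thousand cells per well / Doses: test compound in the initial addition of three / Timing: cells plated overnight, dye loaded 0.5 h 37 °C, 0.5 h room temperature / Technique: kinetic calcium dye fluorescence, Fluo-4 NW / Control set: positive and negative controls per plate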
RGS4 block = inhibitors of human RGS4; B-score at 10 µM; AID 463165; 310,000 tested, 0.45% active; HEK293 M3R/RGS4 inducible, Fluo-4 calcium flux; active compounds read high; triggered by carbachol at its EC20;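 active = B-score, a plate-corrected calcium signal, over three deviations above library mean, with baseline fluorescence within five deviations of library mean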;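 also: RGS4 expression induced by doxycycline in cells with stable M3 receptor; B-score is computed from the integrated fluorescence ratio over baseline after carbachol; higher B-score means a larger calcium signal and so more RGS4 inhibition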
Target sequence (P49798 whole entry, looked up): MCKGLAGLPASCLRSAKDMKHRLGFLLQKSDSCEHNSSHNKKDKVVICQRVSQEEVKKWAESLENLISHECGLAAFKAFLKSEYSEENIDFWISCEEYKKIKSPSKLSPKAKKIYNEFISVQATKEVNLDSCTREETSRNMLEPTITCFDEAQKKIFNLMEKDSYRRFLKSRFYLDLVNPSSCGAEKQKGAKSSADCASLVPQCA
MrgX1 allo act = allosterically activates human MrgX1 receptor signaling; MrgX1-HEK293, Fluo-4 calcium flux, FDSS; active compounds read high; Q96LB2; 310,000 tested, 0.63% active; B-score at 10 µM;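 active = plate-corrected calcium response at least 3 library SD above typical, normal starting fluorescence, not activating the receptor alone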;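 also: compound read alongside a low EC10 to EC30 dose of BAM8-22 agonist; peak minus trough fluorescence over baseline measured at the second addition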
KCC2 secondary = confirmation of human KCC2 transport modulators; shares compounds with KCC2 mod; HEK293-KCC2, thallium flux, FluoZin2 fluorescence; active compounds read high; normalised thallium flux (F/F0 slope) at 10 µM; 3,700 tested, 15% active;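 active = thallium flux slope above the same plate's solvent-only control mean plus 3 SD; inconclusive = the two replicate wells disagree; inactive = no significant difference from solvent-only control wells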
KCC2 bumet counter = thallium flux despite bumetanide block in KCC2 cells, secondary assay 3; shares compounds with KCC2 mod; HEK293-KCC2 + bumetanide/ouabain, thallium flux FluoZin2; active compounds read high; normalized thallium flux at 10 µM; 3,700 tested, 49% active;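 active = thallium entry rate above the same plate's blocked-transporter control wells by more than 3 SD; inconclusive = the two repeat wells disagree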;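 also: raw slope of fluorescence over initial fluorescence between 10 and 20 s after thallium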
KCC2 secondary2 = KCC2 (human) modulation, second secondary assay; shares compounds with KCC2 mod; normalized thallium flux at 10 µM; AID 1715; 3,700 tested, 23% active; HEK293-KCC2, thallium flux FluoZin2 fluorescence; actives lie on both sides; F/F0 rise rate, 10–20 s post-thallium;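 active = thallium flux slope more than 3 SD above or below the plate's solvent-only control mean, mostly below; inconclusive = the two repeat wells disagreed; inactive = no significant shift from solvent-only controls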;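 also: raw slope with 0.1% DMSO as baseline and bumetanide as block control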
HEK counter1 = acts in parental HEK cells, KCC2 counter-screen; shares compounds with KCC2 mod; HEK293 parental cells, thallium flux FluoZin2, ouabain; baseline-ratio fluorescence slope, 10–20 s after thallium; thallium flux rate (normalised fluorescence) at 10 µM; 3,700 tested, 46% active;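 active = thallium flux rate significantly above the same plate's solvent-only control wells, beyond their mean plus 3 SD; inconclusive = the two replicate wells gave conflicting results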
KCC2 retest ouab = KCC2 (human) modulation, ouabain retest. 3,700 tested, 48% active. raw Tl+ flux slope (below DMSO = inhibition, above = activation) at 10 µM. shares compounds with KCC2 mod. HEK293-KCC2, thallium flux FluoZin2 fluorescence; bidirectional: low = inhibitor, high = activator;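 active = thallium flux slope beyond 3 SD from same-plate DMSO control mean in most replicates, usually higher, sometimes lower; inconclusive = repeat tests gave conflicting results; inactive = no significant difference from controls in most replicates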;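 also: slope of initial-normalized fluorescence between seconds 10 and 20 after thallium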
HEK293 Tl flux2 = counter-screen for KCC2 modulators: effect in parental HEK293 cells; 3,700 tested, 33% active; shares compounds with KCC2 mod; thallium flux FluoZin-2 fluorescence slope; thallium flux slope at 10 µM;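 active = thallium flux slope above the same plate's solvent-control mean plus 3 SD in both duplicate wells; inconclusive = duplicate wells that disagreed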;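 also: run without ouabain in cells lacking the KCC2 cotransporter; slope of fluorescence scaled to its starting value between 10 and 20 s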
* = called active by the depositor; i = inactive; u = inconclusive; x = not tested or not shown. This is a sample that favours compounds with a hit; in the whole collection about 4.7% have one here.

SMILES	MrgX1 antagonist	KCC2 mod	RGS4 act	MrgX1 agonist	RGS4 block	MrgX1 allo act	KCC2 secondary	KCC2 bumet counter	KCC2 secondary2	HEK counter1	KCC2 retest ouab	HEK293 Tl flux2
CC[n+]1c(/C=C/N(C)c2ccccc2)oc2ccc(Cl)cc21	i	0.99	i	i	i	i	x	x	x	x	x	x
Cc1c(-n2c(SCC(=O)O)nnc2-c2ccccc2Cl)c(=O)n(-c2ccccc2)n1C	i	0.046	i	i	i	i	0.0091	0.0054	0.032	0.0076	0.02	u
N#Cc1ccc2[nH]cc(CCO)c2c1	i	x	i	i	i	i	x	x	x	x	x	x
CCOc1cc(N(CC)CC)ccc1/C=C(/C#N)c1nc2ccccc2[nH]1	i	x	i	79*	i	i	0.0077*	-0.0033*	0.029	u	0.0081*	0.011
CSc1nsc(N/N=C/c2ccc3c(c2)OCO3)c1C#N	i	8.2*	i	i	i	i	0.0095	0.0068	0.035	0.0043	0.02	0.012
C/C(=N\NC(=O)c1cccc(Cl)c1)C1C(=O)c2ccccc2C1=O	i	-3.7*	i	i	i	18*	0.0069	0.0095*	0.027	0.0074	u	0.0089
NS(=O)(=O)c1ccc(NC(=S)NCc2ccc(F)cc2)cc1	i	0.58	i	i	i	i	x	x	x	x	x	x
Cc1ccnc(N2CCN(C(=O)CSc3nc4ccccc4nc3N3CCC(C)CC3)CC2)c1	i	4.8*	i	i	i	i	0.0056	0.0087*	0.034	0.0094*	u	u
C=CCN1CCc2c(cc(O)c(O)c2Cl)C(c2ccccc2)C1 (configuration not stated)	i	-3*	i	i	i	i	0.0062	0.0053	0.029	0.0078	0.018	0.011
O=C1CNC(=S)N1c1nc(-c2ccccc2)cs1	i	-0.55	i	i	i	i	x	x	x	x	x	x
O=C(NC(=S)Nc1cccc(F)c1)c1cccc([N+](=O)[O-])c1	i	151*	i	i	i	i	0.031*	0.15*	u	0.071*	0.085*	0.019*
Cc1ccc2cc(C(c3nnnn3C(C)(C)C)N3CCCCCC3)c(=O)[nH]c2c1 (configuration not stated)	i	x	i	i	i	i	0.0091	0.0068	0.03	0.0069	0.025	0.011
COc1ccc2c(c1)C(=O)[C@H](O)[C@@H](c1ccc(OC)c(Br)c1)O2	i	-0.74	i	i	i	i	x	x	x	x	x	x
CCC(=O)Nc1cccc(NC(=S)NC(=O)c2cc3ccccc3o2)c1	i	3.8	i	i	i	i	x	x	x	x	x	x
O=C(O)c1cc(N2C(=O)CCC2=O)ccc1Cl	i	x	i	i	i	i	x	x	x	x	x	x
CC(/C=C/c1ccco1)=N\NC(=O)c1cccc(Cl)c1	i	14*	i	i	i	i	0.005	0.039*	u	0.023*	0.037*	0.026*
Cc1ccc2c(C)cc(=S)[nH]c2c1	x	29*	i	x	i	x	0.0079	0.02*	0.036	0.024*	0.03*	0.021*
Cc1ccc(N(CC(=O)NC(C)(C)C)C(=O)CCC(=O)Nc2nccs2)c(C)c1	i	x	i	i	i	i	x	x	x	x	x	x
N#CCSc1nnc(COc2cccc3ccccc23)n1-c1cccc(Cl)c1	i	7.6*	i	i	i	i	0.0072	u	0.03	0.0081	0.02	0.011
O=C(NC1CCCC1)C(c1ccncc1)N(Cc1ccco1)C(=O)c1ccc(-c2ccccc2)[nH]1 (configuration not stated)	i	-3.3*	i	i	i	i	0.0071	u	0.024*	0.0074	u	0.011
Cc1cc(NC(=S)Nc2ccccc2)ccc1Br	i	x	i	i	i	i	x	x	x	x	x	x
COc1ccc2[nH]c3c(NCCN4CCCCC4)ncnc3c2c1	i	-5.2*	i	i	i	i	0.0068	0.0046	0.028	0.0073	0.019	0.011
CCOc1ccc(CCNC(=O)c2cc3sccc3n2C)cc1OCC	i	3.9*	i	i	i	i	0.0074	0.0041	u	u	0.017	0.0094
O=C(Nc1ccc(Cl)cn1)C1CCCN1S(=O)(=O)c1ccc(Cl)cc1 (configuration not stated)	i	x	i	i	i	i	0.0082	0.007	0.033	u	0.024	0.0099
O=C1N/C(=C/c2cccn2-c2ccccc2)C(=O)N1Cc1ccc(F)cc1	i	0.25	i	i	i	i	x	x	x	x	x	x
SMILES	MrgX1 antagonist	KCC2 mod	RGS4 act	MrgX1 agonist	RGS4 block	MrgX1 allo act	KCC2 secondary	KCC2 bumet counter	KCC2 secondary2	HEK counter1	KCC2 retest ouab	HEK293 Tl flux2
CCOc1cc(C)c(C(C)C)cc1S(=O)(=O)n1cnc(C)c1	i	-0.018	i	i	i	i	x	x	x	x	x	x
Cc1ccc(S(=O)(=O)Oc2ccccc2/C=C2\SC(=O)NC2=O)cc1	i	-6*	i	i	i	i	u	0.004	0.024*	0.0066*	0.015*	0.01
COc1ccc(NS(=O)(=O)c2cc(NC(=O)c3ccc(=O)[nH]c3)ccc2N2CCCC2)cc1	i	x	i	i	i	i	x	x	x	x	x	x
CCOC(=O)CC1C(=O)NCCN1c1nc2ccc(C)cn2c(=O)c1/C=C1\SC(=S)N(CC(C)C)C1=O (configuration not stated)	i	-5.2*	i	103*	i	i	0.0035*	0.00041*	0.014*	0.0033*	0.0071*	0.0049*
O=C(Nc1nccs1)C1CCCN1/C=C/C(=O)C(F)(F)F (configuration not stated)	i	x	i	i	i	i	x	x	x	x	x	x
Cc1ccc(/C=C2\SC(=S)N(c3c(C)n(C)n(-c4ccccc4)c3=O)C2=O)cc1	i	-3.9*	i	i	i	i	0.011	u	0.025*	0.0043	0.014*	0.012
Cc1cc(C)cc(NC(=O)CN2CCC(NC(=O)c3ccccc3F)CC2)c1	i	x	i	i	i	i	x	x	x	x	x	x
